Assay results published in PMC2834294 (Chemistry & biology, 2010).

Columns and labels:
[1] = molecular target: T1, TRPML3 coexpressed with dynamin (Homo sapiens, UniProt Q8TDD5); assay: Calcium imaging, HEK293 cells coexpressing wild type dynamin with TRPML3; assay type: cell-based; settings: compared to control experiments
T1 sequence (Q8TDD5 1-553): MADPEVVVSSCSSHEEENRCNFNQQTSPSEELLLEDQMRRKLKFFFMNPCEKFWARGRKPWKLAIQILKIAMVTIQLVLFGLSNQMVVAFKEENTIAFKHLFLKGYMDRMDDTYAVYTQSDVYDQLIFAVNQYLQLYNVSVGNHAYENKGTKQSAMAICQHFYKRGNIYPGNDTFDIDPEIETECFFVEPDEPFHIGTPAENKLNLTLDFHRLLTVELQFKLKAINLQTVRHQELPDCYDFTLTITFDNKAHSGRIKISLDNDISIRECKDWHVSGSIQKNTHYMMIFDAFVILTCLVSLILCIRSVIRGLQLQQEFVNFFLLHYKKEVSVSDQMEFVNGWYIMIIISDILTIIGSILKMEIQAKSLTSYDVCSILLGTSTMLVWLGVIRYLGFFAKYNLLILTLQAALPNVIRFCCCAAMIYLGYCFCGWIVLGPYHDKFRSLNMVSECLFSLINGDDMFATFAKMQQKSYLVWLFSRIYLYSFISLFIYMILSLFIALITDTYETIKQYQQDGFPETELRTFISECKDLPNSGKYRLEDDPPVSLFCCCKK
How it was run: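 HEK293 cells were transiently cotransfected (Genejammer) with wild-type dynamin and TRPML3 and imaged 24 h later. Cells on glass coverslips were loaded with 4 µM fura-2-AM in bath solution (mM: 138 NaCl, 6 KCl, 2 MgCl2, 2 CaCl2, 10 HEPES, 5.5 D-glucose; pH 7.4). Responses to activators were compared with control transfections.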

TRPML3 [2] = assay type: cell-based
How it was run: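 Whole-cell recordings used HEK293 cells expressing TRPML3 with 100% series-resistance compensation. Pipette solution (mM): 140 CsCl, 10 HEPES, 3 ATP-Na, 1 BAPTA, 2 MgCl2; pH 7.2. Compound at 10 µM was perfused in endolymph-like solution (mM: 2 NaCl, 150 KCl, 0.25 CaCl2, 10 HEPES, 10 glucose; pH 7.4) or in standard bath. Inward current at −80 mV was normalized to capacitance.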

danio rerio TRPN1 = danio rerio TRPN1 (Danio rerio, UniProt Q7T1G6); assay type: cell-based
How it was run: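 HEK293 lines stably expressed YFP-fused human TRPML3 or zebrafish TRPN1 (G418 0.8 mg/ml, twice subcloned) and were plated at 1,500 cells/well for 23 h at 37 °C. After Fluo-8 loading (1 h 37 °C, 30 min RT), a 5 s basal read and 120 s post-addition read were taken. Max/basal ratios were normalized to DMSO and carbachol (87 µM).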

TRPML3 [3] = molecular target: T2, TRPML3 (Homo sapiens, UniProt Q8TDD5); assay: Whole-cell patch-clamp, HEK293 cells transiently transfected with TRPML3; assay type: cell-based
T2 sequence (Q8TDD5 1-553): T1 sequence (Q8TDD5 1-553)
How it was run: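 Whole-cell patch clamp was done on HEK293 cells 24 h after transient transfection with human TRPML3 or YFP; constitutively active TRPML3(A419P) cells served as positive control. Bath solution (mM): 138 NaCl, 5.4 KCl, 2 MgCl2, 2 CaCl2, 10 HEPES, 10 d-glucose; pH 7.4. Pipette solution (mM): 140 CsCl, 10 HEPES, 3 ATP-Na, 1 BAPTA, 2 MgCl2; pH 7.2. Compounds at 10 µM were perfused. Capacitance-normalized current at −80 mV is reported as mean ± SEM, n≥3.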

[4] = molecular target: T3, TRPML3 coexpressed with TRPML1 (Homo sapiens, UniProt Q8TDD5); assay: Calcium imaging, HEK293 cells coexpressing TRPML3 with TRPML1; assay type: cell-based; settings: 10 µM
T3 sequence (Q8TDD5 1-553): T1 sequence (Q8TDD5 1-553)
How it was run: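 Human TRPML3 and TRPML1 were transiently coexpressed in HEK293 cells (Genejammer) and imaged 24 h post-transfection. Cells on glass coverslips were loaded with 4 μM fura-2-AM in bath solution (mM: 138 NaCl, 6 KCl, 2 MgCl₂, 2 CaCl₂, 10 HEPES, 5.5 D-glucose, pH 7.4) and read on a monochromator imaging system. Test compound was 10 μM. Mean ± SEM, n≥3 independent experiments, 20–30 cells each.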

TRPML3 [5] = molecular target: T2, TRPML3; assay: Excised; assay type: cell-based
cochlear hair cells = assay: Recording from acutely isolated cochlear hair cells; assay type: cell-based, rat; settings: up-to 100 µM; in SBS, SN-2 also in ELS
TRPML2 = molecular target: T4, TRPML2 (Homo sapiens, UniProt Q8IZK6); assay: Fura-2 calcium imaging, HEK293 cells expressing TRPML2; assay type: cell-based; settings: 10 µM
T4 sequence (Q8IZK6 1-566): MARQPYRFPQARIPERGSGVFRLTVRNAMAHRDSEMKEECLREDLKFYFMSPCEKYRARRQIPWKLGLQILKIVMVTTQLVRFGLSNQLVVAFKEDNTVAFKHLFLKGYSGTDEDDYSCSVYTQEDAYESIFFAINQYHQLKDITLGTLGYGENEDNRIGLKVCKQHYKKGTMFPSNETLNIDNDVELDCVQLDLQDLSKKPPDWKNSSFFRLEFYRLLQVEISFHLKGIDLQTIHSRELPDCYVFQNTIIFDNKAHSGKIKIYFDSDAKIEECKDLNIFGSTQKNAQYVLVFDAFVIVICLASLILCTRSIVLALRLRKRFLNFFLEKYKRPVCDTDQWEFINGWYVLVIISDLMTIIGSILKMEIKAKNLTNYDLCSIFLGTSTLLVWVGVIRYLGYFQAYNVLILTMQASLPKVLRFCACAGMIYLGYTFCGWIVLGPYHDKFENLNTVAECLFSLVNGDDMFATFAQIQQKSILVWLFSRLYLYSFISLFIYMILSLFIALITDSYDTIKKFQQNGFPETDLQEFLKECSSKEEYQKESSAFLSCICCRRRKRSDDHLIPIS
How it was run: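 HEK293 cells were transiently transfected (Genejammer) with the human channel construct or YFP control and measured 24 h later. Cells on glass coverslips were loaded with 4 µM fura-2-AM in bath solution (mM: 138 NaCl, 6 KCl, 2 MgCl2, 2 CaCl2, 10 HEPES, 5.5 D-glucose; pH 7.4). Compounds were applied at 10 µM and the F340/F380 ratio recorded. Values are mean ± SEM, n≥3.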

danio rerio TRPN1, sequence (Q7T1G6 1-1614): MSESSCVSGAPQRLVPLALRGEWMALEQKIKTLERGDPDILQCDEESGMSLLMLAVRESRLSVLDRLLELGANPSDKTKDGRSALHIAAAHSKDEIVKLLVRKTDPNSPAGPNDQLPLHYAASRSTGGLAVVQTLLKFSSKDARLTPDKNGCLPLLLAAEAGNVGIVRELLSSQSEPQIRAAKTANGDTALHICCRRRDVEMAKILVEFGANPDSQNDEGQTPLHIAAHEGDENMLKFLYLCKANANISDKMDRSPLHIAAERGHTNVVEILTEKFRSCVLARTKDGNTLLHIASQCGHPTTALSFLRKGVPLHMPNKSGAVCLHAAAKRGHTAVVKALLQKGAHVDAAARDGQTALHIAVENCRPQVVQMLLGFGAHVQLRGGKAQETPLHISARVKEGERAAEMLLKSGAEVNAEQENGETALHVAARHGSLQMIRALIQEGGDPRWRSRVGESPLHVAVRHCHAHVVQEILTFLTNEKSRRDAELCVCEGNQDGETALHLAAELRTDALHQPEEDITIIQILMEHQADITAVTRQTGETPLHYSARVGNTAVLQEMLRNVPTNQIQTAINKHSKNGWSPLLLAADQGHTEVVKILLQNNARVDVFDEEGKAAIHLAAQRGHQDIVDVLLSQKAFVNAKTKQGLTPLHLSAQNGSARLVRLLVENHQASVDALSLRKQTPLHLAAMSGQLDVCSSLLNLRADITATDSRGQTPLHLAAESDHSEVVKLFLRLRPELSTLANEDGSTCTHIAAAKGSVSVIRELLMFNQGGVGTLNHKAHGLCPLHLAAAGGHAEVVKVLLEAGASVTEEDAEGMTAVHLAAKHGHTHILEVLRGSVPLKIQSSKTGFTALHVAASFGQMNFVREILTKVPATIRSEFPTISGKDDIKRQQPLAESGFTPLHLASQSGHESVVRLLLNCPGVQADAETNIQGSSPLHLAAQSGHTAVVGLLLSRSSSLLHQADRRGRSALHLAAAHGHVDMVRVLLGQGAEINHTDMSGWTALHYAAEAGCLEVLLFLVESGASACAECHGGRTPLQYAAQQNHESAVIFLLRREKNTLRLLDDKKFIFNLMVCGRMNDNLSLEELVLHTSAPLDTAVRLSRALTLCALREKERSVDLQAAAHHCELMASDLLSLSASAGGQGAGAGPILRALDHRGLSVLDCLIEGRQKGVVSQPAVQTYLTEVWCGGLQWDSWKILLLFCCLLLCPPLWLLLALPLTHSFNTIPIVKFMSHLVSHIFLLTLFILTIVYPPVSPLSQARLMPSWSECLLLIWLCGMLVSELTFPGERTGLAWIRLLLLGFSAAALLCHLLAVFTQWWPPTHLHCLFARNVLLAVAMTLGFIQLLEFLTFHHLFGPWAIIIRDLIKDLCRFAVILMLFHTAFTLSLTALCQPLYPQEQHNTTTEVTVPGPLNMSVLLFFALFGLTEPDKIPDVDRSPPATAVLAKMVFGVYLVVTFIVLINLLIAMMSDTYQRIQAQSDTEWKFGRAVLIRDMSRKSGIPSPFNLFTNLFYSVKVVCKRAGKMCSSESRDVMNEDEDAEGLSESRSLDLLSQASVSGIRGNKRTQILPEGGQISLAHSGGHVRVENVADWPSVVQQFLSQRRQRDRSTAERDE

In the case of Cc1cc(C)c(C2=NOC3C4CCC(C4)C23)c(C)c1 (stereo not drawn) [SN-2, 5-mesityl-3-oxa-4-azatricyclo[5.2.1.0∼2,6∼]dec-4-ene], the “response when wild type dynamin coexpressed with TRPML3 in HEK293 cells” value [1] is reported as “reduction in response”, the “increase in current densities, compound + ELS vs ELS alone or compound in SBS” value (TRPML3 [2]; 10 µM compound, ELS 2 mM Na+, 150 mM K+) is reported as no more than 10 fold and the “average current densities, compound + ELS” value (TRPML3 [2]; 10 µM, at −80 mV) is reported as “up to 3 nA/pF”. The EC50 (danio rerio TRPN1) was greater than 29.9 µM, the Emax (danio rerio TRPN1; HEK293, read-out: Max % Activation (Control)) was 3 ± 1% and the “nA/pF (-80 mV) (TRPML3)” value (TRPML3 [3]; current density at −80 mV, 10 µM in standard bath solution, mean ±SEM (n≥3)) was −0.30 ±0.07 nA/pF. The “average current density relative to constitutively active TRPML3 A419P” value (TRPML3 [3]; whole-cell, −80 mV) was “comparable to average current densities obtained from cells expressing the constitutively active varitint-waddler mutant isoform A419P”, the “calcium imaging response when TRPML1 was coexpressed with TRPML3” value [4] was “strong reduction of the calcium imaging responses” and the “conductance of TRPML3 channels” value (TRPML3 [5]; activated with 10 µM SN-2, at −80 mV, estimate) was “approximately 10 pS”. For the same compound, the “TRPML3 activity in excised patches” value (TRPML3 [5]; patches held at −80 mV) was “markedly increased TRPML3 activity”, the “TRPML3 channel activity in cochlear hair cells” value (cochlear hair cells) was “Neither compound at concentrations of up-to 100 µM, with or without endolymph-like extracellular solution, elicited TRPML3 channel activity” and the “response in HEK293 cells expressing TRPML2” value (TRPML2) was “did not show any activity”.
